# In the library only some 4.8% were active in any assay of this set; here they are far more common.
# PAFAH2 FP inh: inhibitors of human PAFAH2. Q99487. recombinant PAFAH2, FP-rhodamine activity probe, fluorescence polarization. inhibition, % at 3.39 µM. actives 0.99% (n = 340,000);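 active = inhibition above the mean over all tested compounds plus 3 SD, cut at about 30% in these data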;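 also: inhibitors block probe labeling of enzyme so polarization drops; 0% = enzyme with DMSO and 100% = wells lacking PAFAH2 protein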
# UCH37 DUB inh: blocks the human deubiquitinase UCH37; inhibition, % (no concentration beside the values); Q9Y5K5; purified proteasome/UCH37, Ub-AMC cleavage fluorescence; actives 0.33% (n = 330,000);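 active = mean inhibition over replicate wells above about 20%, limit read from the data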;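 also: 0% = compound-free wells with enzyme and 100% = wells lacking proteasome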
#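 Signal – fluorescence, ex 355 nm, em 460 nm · System – Proteasome-bound UCH37 · Input – 0.15 nM proteasome as dispensed · Timing – 30 min preincubation with enzyme, 25 min cleavage at room temperature · Read-out basis – percent inhibition of cleavage signal versus uninhibited and no-proteasome wells · Medium – Tris-HCl pH 7.4 with ATP-MgCl2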
# pPAFAH FP inh: pPAFAH (human) enzyme inhibition | inhibition, % at 3.39 µM | actives 1.5% (n = 330,000) | AID 463082 | recombinant pPAFAH, FP-rhodamine probe fluorescence polarization | Q13093;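 active = inhibition above the mean inhibition across the screen plus 3 SD, cut at about 25% in these data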;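 also: inhibitors block binding of the rhodamine activity-based probe so polarization drops; 0% = enzyme with DMSO and 100% = wells lacking pPAFAH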
# PAFAH1B3 FP inh: blocks human PAF acetylhydrolase 1B catalytic subunit 3 | recombinant PAFAH1B3, FP-rhodamine probe, fluorescence polarization | inhibition, % at 3.39 µM | actives 0.28% (n = 340,000);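 active = inhibition above the screen-wide average of all tested compounds plus 3 SD, cut at about 25% in these data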;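 also: 0% = enzyme with DMSO only and 100% = wells lacking PAFAH1B3 protein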
# Target sequence (Q15102 whole entry, looked up): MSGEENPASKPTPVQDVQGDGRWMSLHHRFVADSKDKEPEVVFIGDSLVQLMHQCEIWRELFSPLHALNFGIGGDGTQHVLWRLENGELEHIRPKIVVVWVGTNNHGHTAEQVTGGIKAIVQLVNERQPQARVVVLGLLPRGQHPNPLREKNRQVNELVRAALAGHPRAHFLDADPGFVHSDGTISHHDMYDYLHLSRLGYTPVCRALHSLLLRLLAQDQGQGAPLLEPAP
# GRIN3A LBD mod: modulators (binders) of human NR3A ligand-binding domain. actives 2.5% (n = 340,000). Tm shift relative to glycine control, % at 25 µM. NR3A LBD differential scanning fluorimetry, Tm shift; 0% = protein alone, 100% = glycine-bound protein;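 active = melting temperature shift of at least 10% of the positive control shift, at one fixed dose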
# PAFAH1B2 inh: inhibitors of human PAFAH1B2. actives 1.2% (n = 340,000). AID 492953. P68402. inhibition, % at 3.39 µM. recombinant PAFAH1B2, FP-rhodamine activity probe, fluorescence polarization;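 active = inhibition above the mean of all tested compounds plus 3 SD, cut at about 24% in these data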;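 also: 0% = enzyme with DMSO and 100% = wells lacking PAFAH1B2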
# Target sequence (P68402 whole entry, looked up): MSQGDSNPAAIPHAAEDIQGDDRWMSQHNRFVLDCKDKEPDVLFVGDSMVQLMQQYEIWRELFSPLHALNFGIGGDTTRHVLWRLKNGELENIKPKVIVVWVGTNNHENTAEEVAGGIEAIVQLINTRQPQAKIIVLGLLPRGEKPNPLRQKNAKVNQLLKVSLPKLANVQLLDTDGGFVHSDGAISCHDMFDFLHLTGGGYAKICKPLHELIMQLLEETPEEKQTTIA
# * hit, by the source's call; i = inactive; . = no result shown.
SMILES,PAFAH2 FP inh,UCH37 DUB inh,pPAFAH FP inh,PAFAH1B3 FP inh,GRIN3A LBD mod,PAFAH1B2 inh
CC(C)c1ccc(NC(=O)c2snc3ccc(Cl)cc23)cc1,-12,4,-4,-4,10*,-1
O=C(Nc1cccc(Cl)c1)Nc1nc(-c2ccccc2)cs1,-5,.,-8,11,31*,-4
O=C(CSc1nc(-c2ccc(F)cc2)cs1)Nc1ccccn1,-26,4,-2,-25,13*,-9
Cc1ccc(C(=O)OCC(=O)Nc2sc3c(c2C#N)CCCC3)cc1NC(=O)c1ccco1,13,0,21,-25,-3,-3
CN(C)CCCN1C(=O)c2cccc3c([N+](=O)[O-])ccc(c23)C1=O,4,-27,5,21,-1,9
COc1ccc2nc(-c3ccco3)c(-c3ccco3)nc2c1,56*,-223,47*,33*,-1,26*
CCCCn1c(N)c(N(CCOC)C(=O)c2cc(S(=O)(=O)N3CCCCC3)ccc2Cl)c(=O)[nH]c1=O,-1,0,2,-2,20*,1
COC(=O)c1cc2sc(Cl)cc2n1CC(=O)Nc1cccc(SC)c1,-3,1,3,5,15*,-3
ONC(=Nc1ccc(Cl)cc1)c1ccccc1,2,4,-1,2,2,36*
CCNC(=O)COc1ccc(C=NNC(=O)c2cccnc2)cc1OC,.,5,.,.,.,.
NC(=O)N/N=C/c1c(Sc2nnnn2-c2ccccc2)nc2ccccn2c1=O,2,.,0,7,29*,4
CCc1cc(=O)oc2c3c(cc(OCC(=O)NCCCC(=O)O)c12)OC(C)(C)CC3,39*,i,32*,12,-1,2
O=C1CC(c2ccccc2)CC(=O)C1Sc1ccc(Cl)cc1 (centres undefined),-1,4,11,4,15*,16
Cc1nc2cc(C(F)(F)F)ccc2n1CCNc1nc(-c2ccc([N+](=O)[O-])c(Cl)c2)cs1,1,1,6,6,25*,24
O=C(Nc1cccc(Br)c1)c1ccc2nc(N3C(=O)CCC3=O)sc2c1,-35,-31,-8,-22,14*,-10
O=C(CCN1C(=O)/C(=C/c2ccccc2Cl)SC1=S)NC1=NCCS1,5,5,6,-4,0,34*
Nc1nn(S(=O)(=O)c2ccccc2)cc1-c1cccc([N+](=O)[O-])c1,3,2,6,13,22*,6
CC(C)OCCCNC(=O)c1c(N)n(N=Cc2ccccn2)c2nc3ccccc3nc12,.,-6,.,.,.,.
COc1ccc(C=NN(C(C)=O)c2nc(-c3ccc(C)cc3)cs2)cc1,.,1,.,.,.,.
C=C(C)COc1ccc(-c2[nH]ncc2Oc2ccccc2OCC)c(O)c1,1,1,9,5,11*,0
Cc1ccc(Cn2c(SCC(=O)NN=Cc3ccccc3OCC(=O)O)nc3ccccc32)cc1,.,3,.,.,.,.
C#CCOCCOCCOCCNc1nc(N2CCN(C(=O)CCCCCCCCCCNC(=O)[C@@H](CCSC)n3cc(CCO)nn3)CC2)nc(N2CCN(C(=O)CCCCCCCCCCNC(=O)[C@H]([C@@H](C)CC)n3cc(CCCCCN)nn3)CC2)n1,.,.,-7,.,17*,.
O=C(Nc1ccc(S(=O)(=O)NC2=NCCCCC2)cc1)c1cc(S(=O)(=O)N2CCOCC2)ccc1F,-9,-1,4,11,22*,2
COc1cc2cc(NC(C)=O)cc(NCc3ccccc3)c2cc1OC,-2,-36,.,11,12*,6
Cc1cnc(CN(C)C(=O)c2ccc3oc(Cc4ccccc4)nc3c2)[nH]1,4,5,-3,6,-7,4
SMILES,PAFAH2 FP inh,UCH37 DUB inh,pPAFAH FP inh,PAFAH1B3 FP inh,GRIN3A LBD mod,PAFAH1B2 inh
COc1ccc(NC(=S)Nc2nc(CC(=O)Nc3ccccc3OC)cs2)cc1,-7,2,1,7,8,4
CN1C(=O)/C(=C/c2cccc(Cl)c2)Sc2ccc(C(=O)N3CCOCC3)cc21,3,-2,28*,-4,-1,6
O=C(COc1ccc(F)cc1)Nc1nc2c(s1)CCCC2,-11,0,5,-1,14*,-4
Cc1ccccc1NCC(=O)N/N=C/c1c(C)c(C(=O)c2ccc(Cl)cc2)n2ccccc12,-2,.,6,-4,12*,-2
COc1cc(/C=C2/C(=O)NN(c3cccc(C)c3)C2=O)cc([N+](=O)[O-])c1O,12,.,14,10,-6,16
O=C1/C(=C\c2ccc(O)c(O)c2)SC(=S)N1Cc1ccccc1,-1,8,.,-9,29*,-199
O=C(O)c1cc(-c2ccc(C=NN3C(=O)C4C5C=CC(C6CC56)C4C3=O)o2)ccc1Cl (centres undefined),.,8,.,.,.,.
CCN1C(=O)CSC1=NS(=O)(=O)c1ccc(C)cc1,.,1,.,.,.,.
O=C(COC(=O)c1sc2ccccc2c1Cl)NCC1CCCCC1,15,1,27*,0,1,4
C/C(=N/NS(=O)(=O)c1ccc(Cl)cc1)c1cccc(NC(=O)c2ccc(Cl)cc2Cl)c1,9,.,25*,12,18*,-6
CC(=NNC(=O)c1nnn(-c2nonc2N)c1-c1cccs1)c1ccc(C)cc1,.,-64,.,.,.,.
Cc1[nH]n(C(N)=S)c(=O)c1N=Nc1cccc(C(F)(F)F)c1,7,7,-7,4,6,3
CSc1nsc2nc(=O)c(/C=C3\C(C)=Nc4ccc(C)cc43)c(N)n12,-6,4,9,9,21*,6
O=C(Nc1ccccc1)c1ccc(-c2ccc(F)cc2)s1,-4,-29,0,8,22*,-6
NCCCC[C@H]1NC(=O)[C@H](CCC(=O)O)NC(=O)c2cc([N+](=O)[O-])cc(I)c2OCC[C@@H](C(N)=O)NC1=O,.,5,33*,.,7,.
C[n+]1c(-c2ccccc2)cc2c(=Cc3ccc([N+](=O)[O-])cc3)c3ccccc3n21,81*,.,.,39*,14*,6
Cc1cc2cc(C(c3nnnn3Cc3ccccc3)N3CCc4ccccc43)c(=O)[nH]c2cc1C (centres undefined),2,-2,3,4,-11,4
O=C(O/N=C/c1ccc2c(c1)OCO2)c1ccc([N+](=O)[O-])cc1,5,.,4,4,-3,8
CC(C)NC(=O)c1ccc(COc2ccc(C(C)(C)C)cc2)o1,8,2,4,5,16*,2
Cc1cc(O)c(C=NNc2ccccc2)c(=O)o1,.,6,.,.,.,.
O=C(COc1ccc(Cl)cc1)c1ccc(O)cc1O,-8,5,-2,3,-3,27*
O=C1Cc2ccccc2C(=O)N1OCc1ccc(Cl)cc1,7,5,5,8,-3,25*
Cc1nn(-c2ccccc2)c(N2CCCC2)c1C=NNC(=O)c1cc(-c2cccs2)nc2ccccc12,.,-7,.,.,.,.
O=C(O)CCc1nc(-c2ccccc2)no1,-6,4,-9,14,-1,6
C/C(C=NNC(=O)c1cnccn1)=C/c1ccccc1,.,12,.,.,.,.
CC(=NS(=O)(=O)c1ccc(C)cc1)N1CCN(S(=O)(=O)c2ccccc2)C1C(C)C (centres undefined),.,5,.,.,.,.
Cc1csc(NN=Cc2ccc(O)c([N+](=O)[O-])c2)n1,.,20*,.,.,.,.
Cc1ccc(S(=O)(=O)N(C)N=C2C(=O)N(CC(=O)O)c3ccccc32)cc1,.,4,.,.,.,.

# Assay outcomes: PubChem BioAssay, several laboratories
